Experimental data reported in ChEMBL document CHEMBL1152488, “Synthesis and evaluation of pyrido[1,2-a]pyrimidines as inhibitors of nitric oxide synthases” (Eur J Med Chem, 2009).

Experiments:
[1] = target: T1, Nitric oxide synthase, inducible (Mus musculus) (UniProt P29477); experiment: Inhibition of mouse recombinant iNOS expressed in Escherichia coli assessed as conversion of [gamma-14C]L-arginine to [14C]L-citrulline at 100 uM by radioactive assay relative to control; parameters: scale not given: the % may be the effect or the level left
T1 sequence (whole entry): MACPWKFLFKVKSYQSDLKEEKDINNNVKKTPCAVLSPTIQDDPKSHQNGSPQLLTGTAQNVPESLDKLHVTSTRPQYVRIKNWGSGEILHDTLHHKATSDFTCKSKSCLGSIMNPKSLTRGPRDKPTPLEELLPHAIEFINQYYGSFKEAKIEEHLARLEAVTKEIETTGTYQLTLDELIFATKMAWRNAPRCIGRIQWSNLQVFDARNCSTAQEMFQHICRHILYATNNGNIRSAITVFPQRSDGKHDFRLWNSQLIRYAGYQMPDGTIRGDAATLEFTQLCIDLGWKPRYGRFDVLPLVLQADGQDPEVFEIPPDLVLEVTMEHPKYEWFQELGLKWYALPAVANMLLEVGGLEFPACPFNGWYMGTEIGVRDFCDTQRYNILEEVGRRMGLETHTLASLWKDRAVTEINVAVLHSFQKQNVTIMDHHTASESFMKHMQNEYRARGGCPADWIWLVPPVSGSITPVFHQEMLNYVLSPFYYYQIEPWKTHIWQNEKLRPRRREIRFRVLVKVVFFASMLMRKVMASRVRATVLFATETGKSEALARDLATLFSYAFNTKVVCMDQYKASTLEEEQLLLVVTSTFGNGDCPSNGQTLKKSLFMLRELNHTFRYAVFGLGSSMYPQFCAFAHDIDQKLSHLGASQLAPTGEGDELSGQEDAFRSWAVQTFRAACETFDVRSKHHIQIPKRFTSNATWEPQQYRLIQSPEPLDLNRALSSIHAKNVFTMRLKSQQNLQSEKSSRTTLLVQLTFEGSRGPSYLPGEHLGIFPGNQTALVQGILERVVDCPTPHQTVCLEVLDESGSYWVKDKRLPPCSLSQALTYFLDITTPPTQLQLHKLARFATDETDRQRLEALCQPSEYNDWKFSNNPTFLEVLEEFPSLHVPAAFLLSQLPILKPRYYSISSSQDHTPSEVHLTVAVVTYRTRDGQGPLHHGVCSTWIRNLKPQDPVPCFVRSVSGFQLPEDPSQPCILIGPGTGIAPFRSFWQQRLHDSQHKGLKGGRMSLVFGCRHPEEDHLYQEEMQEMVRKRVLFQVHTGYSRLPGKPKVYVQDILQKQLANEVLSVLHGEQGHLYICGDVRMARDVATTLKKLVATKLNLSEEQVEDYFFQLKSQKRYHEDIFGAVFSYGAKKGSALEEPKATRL
Method in brief: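 Purified enzymes: rat nNOS from S. cerevisiae, murine iNOS and bovine eNOS from E. coli. Reaction 5 min at 37 °C in 50 mM Hepes pH 7.4 with DTT, 1 mM NADPH, H4B, FAD, FMN, [14C]L-arginine (2.5 µM L-arginine) and 100 µM compound in 1% DMSO. nNOS/eNOS also got 1 mM CaCl2 and CaM, which iNOS lacked. [14C]citrulline isolated on Dowex and counted by scintillation; % of DMSO control, n=3.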

[2] = target: T1, Nitric oxide synthase, inducible (Mus musculus); experiment: Inhibition of mouse iNOS expressed in insect Sf9 cells assessed as residual activity at 100 uM by Griess assay relative to control
Method in brief: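 Murine iNOS produced in Sf9 insect cells. Buffer: 50 mM triethanolamine pH 7.5, 1 mM CHAPS, 10 mM 2-mercaptoethanol, 0.5 mM EDTA. Additions: 1 mM Mg2+, 5 µM FAD, 5 µM FMN, 0.5 mM NADPH, 10 µM H4B, 10 µg/ml CaM, 1 mM L-arginine. Compound at 100 µM final, 37 °C for 20 min. NADPH removed with LDH/pyruvate, then Griess read at 543 nm. Values are % of 1% DMSO control, 5 experiments.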

[3] = target: T2, Nitric oxide synthase 3 (Bos taurus) (UniProt P29473); experiment: Inhibition of bovine eNOS expressed in insect Sf9 cells assessed as residual activity at 100 uM by Griess assay relative to control
T2 sequence (whole entry): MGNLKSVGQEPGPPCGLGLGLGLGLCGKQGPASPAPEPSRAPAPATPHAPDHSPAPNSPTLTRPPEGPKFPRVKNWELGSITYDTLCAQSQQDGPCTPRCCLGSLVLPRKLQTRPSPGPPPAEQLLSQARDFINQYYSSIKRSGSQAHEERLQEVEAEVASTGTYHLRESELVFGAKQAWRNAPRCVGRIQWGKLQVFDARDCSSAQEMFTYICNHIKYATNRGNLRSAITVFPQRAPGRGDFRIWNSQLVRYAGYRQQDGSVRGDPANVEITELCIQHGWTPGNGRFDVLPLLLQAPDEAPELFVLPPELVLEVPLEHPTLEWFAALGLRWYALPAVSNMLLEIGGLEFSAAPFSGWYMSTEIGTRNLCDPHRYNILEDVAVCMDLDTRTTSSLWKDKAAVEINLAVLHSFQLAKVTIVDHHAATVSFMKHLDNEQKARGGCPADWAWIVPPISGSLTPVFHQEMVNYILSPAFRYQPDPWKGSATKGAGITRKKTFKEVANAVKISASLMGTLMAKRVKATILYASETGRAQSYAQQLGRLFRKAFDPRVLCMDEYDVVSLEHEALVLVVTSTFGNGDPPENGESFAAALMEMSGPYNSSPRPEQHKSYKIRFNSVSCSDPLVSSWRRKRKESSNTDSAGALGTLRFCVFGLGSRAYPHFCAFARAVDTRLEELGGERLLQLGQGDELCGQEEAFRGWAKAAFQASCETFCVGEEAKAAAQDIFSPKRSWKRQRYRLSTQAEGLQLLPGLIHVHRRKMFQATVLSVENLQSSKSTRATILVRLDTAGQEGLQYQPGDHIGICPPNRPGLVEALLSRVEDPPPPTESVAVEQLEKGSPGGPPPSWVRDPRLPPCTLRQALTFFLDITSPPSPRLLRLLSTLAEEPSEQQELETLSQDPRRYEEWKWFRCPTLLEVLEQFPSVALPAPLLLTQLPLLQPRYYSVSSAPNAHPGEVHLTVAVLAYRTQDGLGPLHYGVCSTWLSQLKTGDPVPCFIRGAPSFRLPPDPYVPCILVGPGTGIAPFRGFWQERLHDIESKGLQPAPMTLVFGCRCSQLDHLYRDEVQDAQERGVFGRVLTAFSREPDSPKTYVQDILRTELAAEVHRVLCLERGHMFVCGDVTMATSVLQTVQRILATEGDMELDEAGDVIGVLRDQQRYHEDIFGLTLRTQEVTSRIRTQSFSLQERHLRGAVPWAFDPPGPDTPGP
Method in brief: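 Bovine eNOS from Sf9 cells. Reaction: triethanolamine buffer pH 7.5, 0.5 mM Ca2+, 10 µg/ml CaM, 10 µM H4B, FAD, FMN, 0.5 mM NADPH, 1 mM L-arginine, with 100 µM compound, 20 min at 37 °C. After NADPH removal by LDH/pyruvate, nitrite measured by Griess at 543 nm. Expressed as % residual activity versus 1% DMSO control, 5 experiments.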

CC1=CC2=NCC(C(=O)c3ccc(-c4ccc(Br)cc4)cc3)CN2C(C)=C1 (stereo not drawn)
Activity [1]: 35%

CC1=CC2=NCC(C(=O)c3ccc4ccccc4c3)CN2C=C1 (stereo not drawn)
Activity [2]: 28%
Activity [3]: 50%

COc1ccc(-c2ccc(C(=O)C3CN=C4C=C(C)C=CN4C3)cc2)cc1.Cl (stereo not drawn)
Activity [1]: 13%

COc1ccc(C(=O)C2CN=C3C=CC=C(C)N3C2)cc1OC.[O-][Cl+3]([O-])([O-])O (stereo not drawn)
Activity [1]: 91%
Activity [2]: 95%
Activity [3]: 90%

N=C(NCCC[C@H](N)C(=O)O)N[N+](=O)[O-]
Activity [1]: 15%

CC1=CC2=NCC(C(=O)c3ccc(F)cc3)CN2C=C1 (stereo not drawn)
Activity [2]: 78%
Activity [3]: 37%

CC1=CC2=NCC(C(=O)c3ccc(-c4ccc(Br)cc4)cc3)CN2C=C1.[O-][Cl+3]([O-])([O-])O (stereo not drawn)
Activity [1]: 19%

CC1=CC2=NCC(C(=O)c3ccc4cc(C)ccc4c3)CN2C(C)=C1.[O-][Cl+3]([O-])([O-])O (stereo not drawn)
Activity [1]: 28%

O=C(c1ccc2ccccc2c1)C1CN=C2C=CC=CN2C1 (stereo not drawn)
Activity [2]: 97%
Activity [3]: 80%

COc1ccc2cc(C(=O)C3CN=C4C=C(C)C=CN4C3)ccc2c1 (stereo not drawn)
Activity [2]: 72%
Activity [3]: 80%

CCCNC(=N)NCCC[C@H](N)C(=O)O
Activity [2]: 88%
Activity [3]: 93%

CC1=CC2=NCC(C(=O)c3ccc(-c4ccccc4)cc3)CN2C=C1 (stereo not drawn)
Activity [2]: 40%
Activity [3]: 17%

COc1ccc(C(=O)C2CN=C3C=C(C)C=CN3C2)cc1F.[O-][Cl+3]([O-])([O-])O (stereo not drawn)
Activity [1]: 45%

CC1=CC2=NCC(C(=O)c3ccc(Br)cc3)CN2C=C1 (stereo not drawn)
Activity [2]: 33%
Activity [3]: 72%

CC1=CC2=NCC(C(=O)c3ccccc3)CN2C=C1 (stereo not drawn)
Activity [2]: 16%
Activity [3]: 40%

O=C(c1ccc(Br)cc1)C1CN=C2C=CC=CN2C1 (stereo not drawn)
Activity [2]: 92%
Activity [3]: 86%

CC1=CC2=NCC(C(=O)c3ccc(-c4ccc(C#N)cc4)cc3)CN2C=C1.Cl (stereo not drawn)
Activity [1]: 18%

CC1=CC=CC2=NCC(C(=O)c3ccc(Br)cc3)CN12 (stereo not drawn)
Activity [2]: 9%
Activity [3]: 93%

CC1=CC2=NCC(C(=O)c3ccc(OCc4ccc(Br)cc4)cc3)CN2C=C1.Cl (stereo not drawn)
Activity [1]: 62%

CC1=CC=CC2=NCC(C(=O)c3ccc(C)cc3)CN12.[O-][Cl+3]([O-])([O-])O (stereo not drawn)
Activity [1]: 66%
Activity [2]: 99%
Activity [3]: 101%

O=C(c1ccc(Cl)c(Cl)c1)C1CN=C2C=CC=CN2C1.[O-][Cl+3]([O-])([O-])O (stereo not drawn)
Activity [1]: 85%
Activity [2]: 95%
Activity [3]: 83%

CCSC(=N)N
Activity [2]: 2%
Activity [3]: 27%

CC1=CC2=NCC(C(=O)c3ccc4cc(C)ccc4c3)CN2C=C1.[O-][Cl+3]([O-])([O-])O (stereo not drawn)
Activity [1]: 13%
Activity [2]: 90%
Activity [3]: 49%

CC(=N)NCc1cccc(CN)c1
Activity [2]: 3%
Activity [3]: 107%

CC1=CC2=NCC(C(=O)c3ccc(OCc4ccc(C#N)cc4)cc3)CN2C=C1.[O-][Cl+3]([O-])([O-])O (stereo not drawn)
Activity [1]: 30%

CC1=CC=CC2=NCC(C(=O)c3ccc(F)cc3)CN12.[O-][Cl+3]([O-])([O-])O (stereo not drawn)
Activity [1]: 66%
Activity [2]: 83%
Activity [3]: 41%

CC1=CC2=NCC(C(=O)c3ccc(Cl)cc3)CN2C=C1 (stereo not drawn)
Activity [2]: 28%
Activity [3]: 20%

CC1=CC2=NCC(C(=O)c3ccc(OCc4ccc(Cl)cc4)cc3)CN2C=C1.[O-][Cl+3]([O-])([O-])O (stereo not drawn)
Activity [1]: 25%

CC1=CC=CC2=NCC(C(=O)c3ccc4ccccc4c3)CN12 (stereo not drawn)
Activity [2]: 75%
Activity [3]: 75%
